Measurements taken from article PMC8592256 (Nature structural & molecular biology, 2021).

Tests used:
Type in all cases: binding
HS-VPS4B-WT = molecular target: T1, HS-VPS4B-WT (Homo sapiens, UniProt O75351); assay: DSF, HS-VPS4B-WT; conditions: ADP 1 mM; WT and Asp-to-Cys mutant to a similar extent
T1 sequence (O75351 1-444): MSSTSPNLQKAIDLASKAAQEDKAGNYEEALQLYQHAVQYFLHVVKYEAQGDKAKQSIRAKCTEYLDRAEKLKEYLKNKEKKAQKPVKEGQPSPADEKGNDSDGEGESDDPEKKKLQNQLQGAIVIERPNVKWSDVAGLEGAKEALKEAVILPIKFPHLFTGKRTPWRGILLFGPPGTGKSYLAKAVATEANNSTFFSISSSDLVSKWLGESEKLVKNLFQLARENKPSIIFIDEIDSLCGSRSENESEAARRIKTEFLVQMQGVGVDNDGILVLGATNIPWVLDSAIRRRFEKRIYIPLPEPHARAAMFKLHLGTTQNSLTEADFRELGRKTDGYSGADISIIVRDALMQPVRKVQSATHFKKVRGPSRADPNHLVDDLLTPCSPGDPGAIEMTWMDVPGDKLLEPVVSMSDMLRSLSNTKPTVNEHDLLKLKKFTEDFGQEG
In short: (§1)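 FIGL1 and HS-VPS4B (WT and Asp-to-Cys mutant) were scanned at 8 μM protein, with or without ADP 1 mM, in 20 mM HEPES.Na, 120 mM NaCl, 5 mM MgCl2, 1 mM TCEP, 10 mM (NH4)2SO4, pH 7.5. Buffer contained SYPRO Orange and 5% DMSO final. Melting temperature was taken from the minimum of the first derivative of the fluorescence–temperature curve. ΔTm was relative to the no-ADP control.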

FIGL1-WT = molecular target: T2, FIGL1-WT (Homo sapiens, UniProt Q6PIW4); assay: DSF, FIGL1-WT; conditions: ADP 1 mM; WT and Asp-to-Cys mutant to a similar extent
T2 sequence (Q6PIW4 288-674): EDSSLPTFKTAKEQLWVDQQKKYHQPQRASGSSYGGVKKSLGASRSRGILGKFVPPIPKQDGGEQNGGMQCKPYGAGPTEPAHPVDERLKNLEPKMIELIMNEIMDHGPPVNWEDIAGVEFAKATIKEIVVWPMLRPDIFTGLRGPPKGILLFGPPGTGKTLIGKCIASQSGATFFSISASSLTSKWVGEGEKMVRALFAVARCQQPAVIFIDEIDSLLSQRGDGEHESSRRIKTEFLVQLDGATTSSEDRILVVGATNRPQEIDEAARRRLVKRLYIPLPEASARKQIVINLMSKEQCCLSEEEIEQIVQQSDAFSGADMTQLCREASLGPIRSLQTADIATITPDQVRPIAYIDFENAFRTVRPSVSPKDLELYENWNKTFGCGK
In short: as §1

[1] = test system: human katanin AAA domain variability hotspot mutant constructs (L214C, T253N, A419L, T422K etc.); assay: DSF, katanin AAA domain variability hotspot mutants
In short: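 Human katanin constructs (AAA domain aa 171–491, or aa 111–491; WT or mutants) were expressed in E. coli Rosetta (DE3) pLysS and purified by MBP-affinity, protease tag cleavage, anion exchange and gel filtration. Protein was 8 μM in 20 mM HEPES.Na, 120 mM NaCl, 5 mM MgCl2, 1 mM TCEP, 10 mM (NH4)2SO4, pH 7.5, with SYPRO Orange. Ligand was ADP 1 mM or compound 50–500 μM, in 5% DMSO final. Tm was taken as the minimum of the first derivative of fluorescence versus temperature.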

Row | increase in thermal stability on ADP binding (HS-VPS4B-WT) | increase in thermal stability on ADP binding (FIGL1-WT) | effect of mutation on compound binding (DSF) ([1]; three of the four variability hotspot mutations, compound 500 μM) | SMILES | shift in melting temperature (ΔTm) ([1]; ADP 1 mM, five alleles with mutations at the variability hotspots)
1 | approximately +5 °C | ~+3 °C |  | Nc1ncnc2c1ncn2[C@@H]1O[C@H](COP(=O)(O)OP(=O)(O)O)[C@@H](O)[C@H]1O [ADP, adenosine 5’-diphosphate] | +4 to +6 °C
2 |  |  | reduced compound binding | Nc1nc2c(-c3ccccc3)cccn2n1 [compound 1, 8-phenyl-triazolopyridine-2-amine] | 
